Compound activity from PubChem BioAssay.
A selection: hits, their analogues and other compounds. The true share with any hit is near 4.6%.
OX1R antag-1 – antagonists of human orexin 1 receptor | O43613 | CHO/OX1R cells, Fluo-8 calcium fluorescence, orexin A | inhibition, % at 5 µM | 0.43% of 330,000 active;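 active = inhibition above its plate's threshold, mean inhibition of all tested compounds on the plate plus 3 SD, cut at about 37% in these data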;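 note: 0% = orexin A challenge wells and 100% = SB-334867-A antagonist wells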
CHO parental Ca – counter-screen: ATP calcium response change in parental CHO cells | parental CHO-K1, ATP-induced calcium, Fluo-8 fluorescence | inhibition, % at 5.6 µM | 0.63% of 330,000 active;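 active = inhibition above that plate's mean sample inhibition plus 3 SD, cut at about 26% in these data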;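 note: 0% = ATP-challenged DMSO wells and 100% = DMSO wells without ATP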
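Test system: parental CHO cells; detection: calcium-sensitive Fluo-8 fluorescence; evaluation: percent inhibition of calcium signal; also added: ATP as calcium-mobilizing challenge; repeats: one well per compound; control set: ATP-challenged DMSO wells low, unchallenged DMSO wells high; compound: single nominal dose of 5.6 µM per compound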
TAAR1 antagonist – antagonists of human TAAR1 | 1.5% of 360,000 active | Q96RJ0 | inhibition, % at 3 µM | CHO RD-HGA16 TAAR1, Fluo-8 calcium fluorescence, antagonist;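 active = inhibition above a per-plate cutoff, the mean inhibition of test compounds on that plate plus 3 SD, cut at about 49% in these data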;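 note: 0% = DMSO plus EC80 beta-PEA response and 100% = DMSO alone without agonist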
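System: RD-HGA16 CHO cells with stable hTAAR1 and Gα16 | Probe or stimulus: EC80 β-phenethylamine stimulus | Dosing: 3 µM, single point | Times: Dye loading 75 min at 37 °C, then 30 min room temperature | Measured by: Fluo-8 calcium-sensitive fluorescence | Read-out basis: % inhibition of agonist calcium response | Replicates: n of 1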
OX1R antag-2 – antagonists of human orexin 1 receptor (OX1R). O43613. OX1R-expressing cells, FRET antagonist read-out. inhibition, % at 6.6 µM. 1.8% of 330,000 active; in the data active = inhibition mostly above about 38%, no sharp cut-off; inactive = mostly below about 40%;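 note: 0% = agonist challenge alone and 100% = reference antagonist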
TAAR1 ag – agonists of human TAAR1 | activation, % at 3 µM | CHO RD-HGA16 TAAR1, Fluo-8 calcium fluorescence; vehicle wells 0%, saturating PEA agonist 100% | Q96RJ0 | 0.99% of 360,000 active;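 active = activation above the mean activation of all test compounds in the run plus 3 SD, cut at about 38% in these data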
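Assay system: CHO-derived RD-HGA16 cells with stable Gα16 and human TAAR1; timing: 17-24 h seeding, 75 min 37 °C dye, 30 min RT; read-out: % activation from peak over basal fluorescence ratio, DMSO-to-PEA scaled; measured by: kinetic Fluo-8 calcium fluorescence; benchmarks: low control DMSO, high control PEA (EC100); doses: 3 µM single concentration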
GPR7 antag – human neuropeptides B/W receptor 1 antagonism; P48145; GPR7-expressing cells, fluorescence antagonist assay; inhibition, % at 4.4 µM; 1.1% of 290,000 active; AID 1861; in the data active = inhibition above about 16%, passing the limit was not always enough;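 note: cells stimulated with the agonist NPW; 0% = agonist with vehicle and 100% = vehicle without agonist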
Target sequence (P48145 whole entry, looked up): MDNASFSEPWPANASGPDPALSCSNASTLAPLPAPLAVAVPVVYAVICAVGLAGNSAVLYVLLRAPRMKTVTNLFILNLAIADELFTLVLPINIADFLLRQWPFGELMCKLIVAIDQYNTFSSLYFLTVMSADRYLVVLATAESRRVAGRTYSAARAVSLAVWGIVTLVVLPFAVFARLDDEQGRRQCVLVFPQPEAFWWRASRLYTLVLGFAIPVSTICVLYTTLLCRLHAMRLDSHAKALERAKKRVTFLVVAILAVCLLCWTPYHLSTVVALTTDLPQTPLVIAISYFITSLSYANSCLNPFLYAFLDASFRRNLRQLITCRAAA
* marks the source's active call; other numbers are inactive results; x = no result shown.

SMILES	OX1R antag-1	CHO parental Ca	TAAR1 antagonist	OX1R antag-2	TAAR1 ag	GPR7 antag
CCCN1Cc2cccc(C(=O)NC(CC(=O)OCC)c3ccc(OC(C)C)cc3)c2C1=O (stereo unspecified)	-12	-17	16	30	1	-20
NC(=S)N1OC[C@@H]2COc3ccc4ccccc4c3[C@@H]21	13	0	13	8	4	16*
CCOc1ccc(Nc2ccc3nonc3c2[N+](=O)[O-])cc1	-35	0	6	45*	-4	14
O=C1N[C@@H](Cc2ccccc2)COC(=O)[C@H](Cc2ccc(F)cc2)CC/C=C/C[C@@H]1CC(=O)N(CCO)Cc1ccccc1	-17	-23	17	6	3	x
Clc1ccc(COn2c(-c3ccccc3)nc3ccccc32)cc1	-5	-8	19	54*	6	-10
N#Cc1c2n(c(=S)n(-c3ccc(F)cc3)c1=O)CCCCC2	-3	-8	-5	5	5	-10
CC(C)C[C@H]1C(=O)N2CCC[C@H]2[C@]2(O)O[C@](NC(=O)C3C=C4c5cccc6[nH]c(Br)c(c56)C[C@H]4N(C)C3)(C(C)C)C(=O)N12 (stereo partly specified)	-7	-18	26	58*	3	x
Cc1ccc(NC2c3ncccc3C(=O)N2Cc2cccs2)cc1 (stereo unspecified)	-27	-11	-10	20	0	-3
O=C(Nc1ccc(OCc2ccccc2)cc1)Nc1cccnc1	-15	3	14	10	4	12
CCN(C(=S)NC(=O)CCc1ccccc1)c1ccccc1	-14	-5	-7	1	0	3
COc1ccc([N+](=O)[O-])cc1NC(=O)CSc1ccc2ccccc2c1	-3	24	21	61*	1	1
CCOC(=O)CNC(=S)n1ncnc1N	-3	3	-11	26	8	16*
Cc1ccc(C2=C(O)c3ccccc3C(=O)C2=O)cc1	-12	-6	5	41*	0	-25
O=C1C=C(Nc2ccccc2C(=O)O)c2ccccc2C1=O	-6	-5	-14	51	1	-13
O=C(NCC1CC1)c1cc([N+](=O)[O-])cc([N+](=O)[O-])c1	-5	-8	-3	54*	11	-8
CCN1CCN(C(=O)N(c2ccccc2)c2ccccc2)CC1	-21	-4	3	1	2	4
Cn1cccc1CC(=O)N/N=C\c1c2ccccc2cc2ccccc12	-14	-29	-22	39*	8	3
O=C(CN1C(=O)C(=O)c2ccccc21)OCN1C(=O)c2ccccc2C1=O	-10	-8	-16	44*	0	-6
Cc1ccc2nc(NC(=O)CSc3nc4ccccc4o3)sc2c1	-15	-15	-14	21	4	-15
CCOC(=O)c1c(C)[nH]c(C)c1S(=O)(=O)NCc1ccccc1C	13	2	-14	50*	0	-9
Cc1ccc(C)c(S(=O)(=O)N2CCN(C(C(=O)Nc3ccc(F)cc3)c3ccccc3)CC2)c1 (stereo unspecified)	-23	-20	8	16	0	-9
COc1ccc([C@H]2CC(=O)C[C@@H](CCn3cccn3)O2)cc1	x	x	-7	x	2	x
S=C(NCCC(c1ccccc1)c1ccccc1)Nc1ccccc1Cl	-2	-24	50*	46	7	21
CCS(=O)(=O)N1CCC(C(=O)OCC(=O)c2ccc(Br)cc2)CC1	-31	50*	-4	12	6	-14
Cc1ccccc1-c1cc(C(=O)Nc2sc(C(=O)OC(C)C)c(C)c2C#N)c2ccccc2n1	-11	1	25	45*	16	-14
SMILES	OX1R antag-1	CHO parental Ca	TAAR1 antagonist	OX1R antag-2	TAAR1 ag	GPR7 antag
CC(=O)c1c(C)[nH]c(C(=O)OCC(=O)Nc2cc(Cl)ccc2[N+](=O)[O-])c1C	-8	27*	51*	48*	16	0
COc1ccc(S(=O)(=O)N2CCCC2CNC(=O)C(=O)NCc2ccccc2)cc1 (stereo unspecified)	-26	-3	-4	11	1	x
CCOc1ccccc1CNS(=O)(=O)c1ccc2[nH]c(=O)sc2c1	-6	-3	12	20	16	21*
CN(C)S(=O)(=O)c1cccc(COC(=O)Cc2c(F)cccc2Cl)c1	-14	45*	20	32	2	0
COn1c(=O)c(-c2ccc(Cl)cc2)[n+]([O-])c2ccccc21	-3	0	6	53*	7	-12
O=C(O)c1ccc(OCC(O)Cn2c3ccccc3c3ccccc32)cc1 (stereo unspecified)	32	38*	45	13	17	-5
C[C@@H]1CN([C@@H](C)CO)C(=O)CCCn2nncc2CO[C@H]1CN(C)S(=O)(=O)c1cccc(F)c1	x	x	-10	x	3	x
COc1cccc2c1C(=O)c1c(O)c3c(c(O)c1C2=O)C[C@@](O)(C(=O)CO)C[C@@H]3O[C@H]1C[C@H](N)[C@H](O)[C@H](C)O1	27	24	12	44*	7	5
CCCNC(=O)c1cc(C2CCCN(S(=O)(=O)c3ccccc3)C2)on1 (stereo unspecified)	x	x	5	x	2	x
CC(C)Cn1c(N)c(C(=O)COC(=O)c2ccccc2Cl)c(=O)n(C)c1=O	-3	11	22	19	33	6
COc1ccc(/C(O)=C2/C(=O)C(=O)N(CC3CCCO3)C2c2ccc(O)c(OC)c2)cc1 (stereo unspecified)	-6	2	7	21	2	-5
COc1ccc(-n2nc([N+](=O)[O-])c(=NCCc3ccc(Cl)cc3)n2O)cc1	-15	-24	15	19	1	10
O=C(COC(=O)/C=C/c1ccccc1)NC1CC1	-20	-17	7	4	-1	x
CCOC(=O)c1c(CSc2ccc(CC)cc2)oc2ccc(O)c(CN(C)C)c12	36	67*	14	-11	29	28
CCN(c1cccc(C(F)(F)F)c1)S(=O)(=O)c1ccc2c(c1)CCN2C(=O)C1CC1	17	65*	61*	23	6	-16
CCN(CC)c1ccc(S(=O)(=O)N2CCOCC2)cc1NC(=O)COC(=O)/C=C/c1ccco1	x	x	54*	x	10	x
O=C(N[C@H]1C=C[C@H](CC(=O)N2CCCCC2)O[C@@H]1CO)c1cccc(F)c1	x	x	2	x	1	x
Cc1cc(Cl)ccc1NC(=S)NCCc1ccc(S(N)(=O)=O)cc1	-12	8	4	26	8	x
CCOc1ccc(NC(=O)Nc2ccc3c(c2)N(C)C(=O)CS3)cc1	-13	19	52*	14	13	-3
CC1=NN(c2ccccc2)C(=O)/C1=C\C=C1\N(C)c2ccccc2C1(C)C	50*	24	19	33	54*	25
COc1ccc(Cn2nnc(C(=O)Nc3ccc4c(c3)OCCO4)c2N)cc1Br	11	1	-4	4	3	24
COc1ccc(CN2CC[C@H]3C=CC[C@@H](C(=O)NCCc4ccccc4)[C@H]3C2=O)cc1OC	20	-17	2	70*	15	x
